Measurements: ChEMBL document CHEMBL1275561, “In vitro activities of doripenem, a new broad-spectrum carbapenem, against recently collected clinical anaerobic isolates, with emphasis on the Bacteroides fragilis group” (2008)

How the values were obtained:
Format in all cases: functional
[1] = tested on: Peptoniphilus asaccharolyticus; test: Antimicrobial activity against Peptoniphilus asaccharolyticus by agar dilution method
How it was run: (§1)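 Gram-positive anaerobes were tested by CLSI agar dilution on brucella agar enriched with 5% lysed defibrinated sheep blood and 1 μg/ml vitamin K1. Inoculum was log-phase growth at 0.5 McFarland, about 10^5 CFU/spot by replicator. Incubation was anaerobic, 37°C, 48 h. MIC was the lowest concentration with a marked growth change versus the drug-free plate. Eubacterium lentum ATCC 43055 was the control, and tests were repeated if it fell outside the CLSI range.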

Bacteroides caccae [2] = test: Antimicrobial activity against Bacteroides caccae assessed as resistant isolates by agar dilution method
How it was run: (§2)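 CLSI agar dilution on enriched brucella agar (5% lysed defibrinated sheep blood, 1 μg/ml vitamin K1), plates made on test day. Log-phase inocula adjusted to 0.5 McFarland; about 10^5 CFU/spot by Steers replicator. Incubated anaerobically at 37°C for 48 h. MIC was the lowest concentration giving a marked change in growth versus the drug-free control plate. Resistance rates used CLSI anaerobe breakpoints. Controls were B. fragilis ATCC 25285 and B. thetaiotaomicron ATCC 29741.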

[Clostridium] innocuum [3] = Antimicrobial activity against Clostridium innocuum by agar dilution method
[4] = tested on: Parabacteroides distasonis; test: Antimicrobial activity against Bacteroides distasonis by agar dilution method
How it was run: (§3)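 CLSI agar dilution on enriched brucella agar (5% lysed defibrinated sheep blood, 1 μg/ml vitamin K1), with drug plates made on the test day. Log-phase cells were adjusted to 0.5 McFarland, and about 10^5 CFU/spot was delivered by Steers replicator. Plates were incubated anaerobically at 37°C for 48 h. MIC was the lowest concentration giving a marked growth change versus the control plate. Controls were B. fragilis ATCC 25285 and B. thetaiotaomicron ATCC 29741.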

Bacteroides nordii [5] = test: Antimicrobial activity against Bacteroides nordii by agar dilution method; how it was run: as §3
Bacteroides fragilis [6] = test: Antimicrobial activity against Bacteroides fragilis by agar dilution method; how it was run: as §3
Bacteroides ovatus [7] = test: Antimicrobial activity against Bacteroides ovatus assessed as resistant isolates by agar dilution method; how it was run: as §2
Bacteroides uniformis [8] = test: Antimicrobial activity against Bacteroides uniformis assessed as resistant isolates by agar dilution method; how it was run: as §2
Finegoldia magna [9] = test: Antimicrobial activity against Finegoldia magna by agar dilution method; how it was run: as §1
Clostridium subterminale = test: Antimicrobial activity against Clostridium subterminale by agar dilution method
Clostridium tertium = test: Antimicrobial activity against Clostridium tertium by agar dilution method
Cutibacterium acnes [10] = test: Antimicrobial activity against Propionibacterium acnes by agar dilution method
How it was run: (§4)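 Log-phase isolates were adjusted to 0.5 McFarland, and about 10^5 CFU/spot was delivered by Steers replicator. Plates were incubated anaerobically at 37°C for 48 h. MIC was the lowest concentration giving a marked growth change versus the control plate. Eubacterium lentum ATCC 43055 was the QC strain, with repeats when out of range.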

Bacteroides fragilis [11] = test: Antimicrobial activity against Bacteroides fragilis assessed as resistant isolates by agar dilution method; how it was run: as §2
Parabacteroides merdae [12] = test: Antimicrobial activity against Bacteroides merdae assessed as resistant isolates by agar dilution method; how it was run: as §2
Propionibacterium [13] = test: Antimicrobial activity against Propionibacterium sp. by agar dilution method; how it was run: as §4
Cutibacterium acnes [14] = test: Antimicrobial activity against Propionibacterium acnes assessed as resistant isolates by agar dilution method
How it was run: (§5)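 Agar dilution following CLSI on brucella agar with 5% lysed defibrinated sheep blood and 1 μg/ml vitamin K1, plates made on test day. Log-phase cells at 0.5 McFarland, about 10^5 CFU/spot by Steers replicator, 48 h anaerobic at 37°C. MIC read as the lowest concentration causing a marked growth change versus control. Resistance counted by CLSI anaerobe breakpoints. Eubacterium lentum ATCC 43055 served as control.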

[Clostridium] innocuum [15] = Antimicrobial activity against Clostridium innocuum assessed as resistant isolates by agar dilution method; details: pooled result: one value given for 4 cell lines, strains, targets or settings
Finegoldia magna [16] = test: Antimicrobial activity against Finegoldia magna assessed as resistant isolates by agar dilution method; how it was run: as §5
Parvimonas micra = test: Antimicrobial activity against Micromonas micros by agar dilution method; how it was run: as §1
Peptostreptococcus sp. = test: Antimicrobial activity against Peptostreptococcus sp. by agar dilution method; how it was run: as §4
Propionibacterium [17] = test: Antimicrobial activity against Propionibacterium sp. assessed as resistant isolates by agar dilution method; how it was run: as §5
[18] = tested on: Bacteroides thetaiotaomicron; test: Antimicrobial activity against Bacteroides thetaiotaomicron by agar dilution method; how it was run: as §3
Clostridium perfringens = test: Antimicrobial activity against Clostridium perfringens by agar dilution method
Phocaeicola vulgatus [19] = test: Antimicrobial activity against Bacteroides vulgatus by agar dilution method; how it was run: as §3
Bacteroides ovatus [20] = test: Antimicrobial activity against Bacteroides ovatus by agar dilution method; how it was run: as §3
Anaerococcus prevotii = test: Antimicrobial activity against Anaerococcus prevotii by agar dilution method; how it was run: as §1
[21] = tested on: Parabacteroides distasonis; test: Antimicrobial activity against Bacteroides distasonis assessed as resistant isolates by agar dilution method; how it was run: as §2
Bacteroides nordii [22] = test: Antimicrobial activity against Bacteroides nordii assessed as resistant isolates by agar dilution method; how it was run: as §2
Bacteroides eggerthii [23] = test: Antimicrobial activity against Bacteroides eggerthii by agar dilution method; how it was run: as §3
Bacteroides uniformis [24] = test: Antimicrobial activity against Bacteroides uniformis by agar dilution method; how it was run: as §3
Clostridioides difficile = test: Antimicrobial activity against Clostridium difficile by agar dilution method
[25] = tested on: Peptoniphilus asaccharolyticus; test: Antimicrobial activity against Peptoniphilus asaccharolyticus assessed as resistant isolates by agar dilution method; details: pooled result: one value given for 4 cell lines, strains, targets or settings; how it was run: as §5
Bacteroides eggerthii [26] = test: Antimicrobial activity against Bacteroides eggerthii assessed as resistant isolates by agar dilution method; how it was run: as §2
Parabacteroides merdae [27] = test: Antimicrobial activity against Bacteroides merdae by agar dilution method; how it was run: as §3
[28] = tested on: Bacteroides thetaiotaomicron; test: Antimicrobial activity against Bacteroides thetaiotaomicron assessed as resistant isolates by agar dilution method; how it was run: as §2
[29] = tested on: Clostridium paraputrificum; test: Antimicrobial activity against Clostridium paraputrificum by agar dilution method
Phocaeicola vulgatus [30] = test: Antimicrobial activity against Bacteroides vulgatus assessed as resistant isolates by agar dilution method; how it was run: as §2
Bacteroides caccae [31] = test: Antimicrobial activity against Bacteroides caccae by agar dilution method; how it was run: as §3

C[C@@H](O)[C@H]1C(=O)N2C(C(=O)O)=C(S[C@@H]3CN[C@H](C(=O)Nc4cccc(C(=O)O)c4)C3)[C@H](C)[C@H]12
0.25 µg/mL: MIC90 (Propionibacterium [13]) | MIC90 (Clostridium perfringens)
0%: Activity (Bacteroides caccae [2]) | Activity (Bacteroides uniformis [8]) | Activity (Parabacteroides merdae [12]) | Activity (Cutibacterium acnes [14]) | Activity ([Clostridium] innocuum [15]) | Activity (Finegoldia magna [16]) | Activity (Propionibacterium [17]) | Activity [21] | Activity (Bacteroides nordii [22]) | Activity [25] | Activity (Bacteroides eggerthii [26]) | Activity [28] | Activity (Phocaeicola vulgatus [30])
1 µg/mL: MIC50 [4] | MIC50 (Bacteroides nordii [5]) | MIC50 (Bacteroides ovatus [20]) | MIC50 (Bacteroides eggerthii [23]) | MIC50 (Parabacteroides merdae [27])
0.125 µg/mL: MIC50 [1] | MIC50 (Finegoldia magna [9]) | MIC90 (Finegoldia magna [9]) | MIC50 (Parvimonas micra) | MIC50 (Peptostreptococcus sp.) | MIC50 (Anaerococcus prevotii)
4 µg/mL: MIC50 ([Clostridium] innocuum [3]) | MIC90 [4] | MIC50 (Clostridium subterminale) | MIC50 (Clostridium tertium) | MIC90 [18] | MIC90 (Bacteroides ovatus [20]) | MIC50 [29]
2 µg/mL: MIC90 (Bacteroides nordii [5]) | MIC90 (Bacteroides fragilis [6]) | MIC50 [18] | MIC90 (Phocaeicola vulgatus [19]) | MIC90 (Bacteroides eggerthii [23]) | MIC90 (Bacteroides uniformis [24]) | MIC (Clostridioides difficile) | MIC90 (Parabacteroides merdae [27]) | MIC90 (Bacteroides caccae [31])
8 µg/mL: MIC90 ([Clostridium] innocuum [3]) | MIC90 (Clostridium subterminale) | MIC90 (Clostridium tertium) | MIC90 [29]
2.9%: Activity (Bacteroides ovatus [7])
2%: Activity (Bacteroides fragilis [11])
0.06 µg/mL: MIC (Cutibacterium acnes [10]) | MIC50 (Cutibacterium acnes [10]) | MIC90 (Cutibacterium acnes [10]) | MIC (Propionibacterium [13]) | MIC50 (Propionibacterium [13]) | MIC (Clostridium perfringens) | MIC50 (Clostridium perfringens)
0.5 µg/mL: MIC90 [1] | MIC50 (Bacteroides fragilis [6]) | MIC90 (Parvimonas micra) | MIC90 (Peptostreptococcus sp.) | MIC50 (Phocaeicola vulgatus [19]) | MIC90 (Anaerococcus prevotii) | MIC50 (Bacteroides uniformis [24]) | MIC50 (Bacteroides caccae [31])

CC(=O)NC[C@H]1CN(c2ccc(N3CCOCC3)c(F)c2)C(=O)O1 [LINEZOLID]
4 µg/mL: MIC50 ([Clostridium] innocuum [3]) | MIC50 (Clostridium subterminale) | MIC50 (Clostridium tertium) | MIC90 (Clostridium perfringens) | MIC50 [29]
1 µg/mL: MIC50 [1] | MIC90 (Cutibacterium acnes [10]) | MIC50 (Parvimonas micra) | MIC50 (Peptostreptococcus sp.) | MIC50 (Anaerococcus prevotii) | MIC (Clostridioides difficile)
11%: Activity ([Clostridium] innocuum [15])
0%: Activity (Cutibacterium acnes [14]) | Activity (Finegoldia magna [16]) | Activity (Propionibacterium [17]) | Activity [25]
0.5 µg/mL: MIC (Cutibacterium acnes [10]) | MIC50 (Cutibacterium acnes [10]) | MIC (Propionibacterium [13]) | MIC50 (Propionibacterium [13]) | MIC90 (Propionibacterium [13])
8 µg/mL: MIC90 ([Clostridium] innocuum [3]) | MIC90 (Clostridium subterminale) | MIC90 (Clostridium tertium) | MIC90 [29]
2 µg/mL: MIC90 [1] | MIC (Finegoldia magna [9]) | MIC50 (Finegoldia magna [9]) | MIC90 (Finegoldia magna [9]) | MIC90 (Parvimonas micra) | MIC90 (Peptostreptococcus sp.) | MIC (Clostridium perfringens) | MIC50 (Clostridium perfringens) | MIC90 (Anaerococcus prevotii)
